The list is not random: actives were taken first. Their share in the collection is about 2.9%.
ERAP1 HTS inh = inhibitors of human ERAP1 aminopeptidase; Q9NZ08; recombinant ERAP1, Leu-AMC fluorescence, 60 min; inhibition, % at 10.7 µM; actives 0.15% (n = 340,000);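 active means mean replicate inhibition of at least 30%, or all replicates individually reaching that 30% level; inactive means mean below 30% and not every replicate reaching it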
Target sequence (Q9NZ08 whole entry, looked up): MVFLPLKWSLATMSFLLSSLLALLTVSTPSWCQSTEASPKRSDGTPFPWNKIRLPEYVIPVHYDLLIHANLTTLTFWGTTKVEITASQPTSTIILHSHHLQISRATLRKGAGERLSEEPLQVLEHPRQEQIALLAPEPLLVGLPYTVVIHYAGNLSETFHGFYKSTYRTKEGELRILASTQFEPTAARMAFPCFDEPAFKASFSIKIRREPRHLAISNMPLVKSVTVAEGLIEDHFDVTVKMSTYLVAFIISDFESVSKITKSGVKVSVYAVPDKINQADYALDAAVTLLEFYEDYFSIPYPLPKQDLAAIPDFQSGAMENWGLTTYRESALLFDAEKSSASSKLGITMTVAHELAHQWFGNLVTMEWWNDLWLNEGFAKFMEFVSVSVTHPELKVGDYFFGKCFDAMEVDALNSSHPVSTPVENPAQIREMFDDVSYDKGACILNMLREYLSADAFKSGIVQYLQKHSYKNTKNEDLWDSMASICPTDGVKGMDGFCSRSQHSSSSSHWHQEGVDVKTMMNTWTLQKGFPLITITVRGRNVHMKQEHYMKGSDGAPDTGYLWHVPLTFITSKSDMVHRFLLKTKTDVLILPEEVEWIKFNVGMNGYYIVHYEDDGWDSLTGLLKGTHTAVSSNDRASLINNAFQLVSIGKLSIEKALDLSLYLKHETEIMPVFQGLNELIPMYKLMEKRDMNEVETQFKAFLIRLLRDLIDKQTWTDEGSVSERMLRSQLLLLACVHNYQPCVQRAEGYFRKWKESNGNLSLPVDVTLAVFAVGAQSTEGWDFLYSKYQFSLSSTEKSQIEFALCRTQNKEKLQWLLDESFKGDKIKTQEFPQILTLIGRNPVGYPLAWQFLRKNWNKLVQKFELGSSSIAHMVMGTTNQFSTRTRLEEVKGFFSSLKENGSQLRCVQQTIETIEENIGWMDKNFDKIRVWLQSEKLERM
DENV2 CPE = protects cells from dengue virus 2 cytopathic effect. DENV2-infected cells, cytopathic effect rescue, plate reader. CPE inhibition, % at 9.99 µM. actives 1.7% (n = 350,000). AID 651640; in the data active means CPE inhibition above about 20%, passing the limit was not always enough; inconclusive means no clear call, values can overlap the other calls; tested in BHK-21 cells
CAL PDZ FP-1 = blocks peptide binding to human CAL PDZ domain; actives 0.02% (n = 330,000); inhibition, % at 20 µM; AID 504414; Q9HD26; purified CAL PDZ, TMR-peptide fluorescence polarization, 1 h;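 active means highest replicate inhibition of at least 40%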
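Control set: unlabelled peptide and DMSO controls / Material: purified CerCALP PDZ construct / Timing: 1 h incubation at room temperature before polarization reading / Doses: 20 µM, one dose / Detection: fluorescence polarization (mP)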
S100A4 MyoIIA = S100A4-myosin IIA interaction inhibition; S100A4/TAMRA-MyoIIA peptide fluorescence polarization; inhibition, % at 10.7 µM; actives 0.14% (n = 360,000);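 active means mean inhibition of at least 70% across replicates, with every replicate also reaching that level; inconclusive means mean inhibition reaches 70% but some replicates fall short; inactive means mean inhibition below 70%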
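Compound dosing: one dose per compound; test system: human S100A4 monomer with TAMRA-labelled myosin IIA peptide; probe or stimulus: TAMRA-labelled myosin IIA heavy-chain peptide probe, 5 nM; medium: HEPES buffer with Ca2+, pH 7.2; schedule: 5 min incubation before reading; benchmarks: neutral control DMSO, positive control TFP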
SIRT5 block = blocks human SIRT5 desuccinylation of peptide. AID 652115. inhibition, % at 15 µM. actives 1.1% (n = 330,000). Purified SirT5, succinyl-peptide AMC, trypsin-coupled fluorescence; in the data active means inhibition above about 15%; inconclusive means no clear call, values can overlap the other calls
CAL PDZ FP-2 = blocks peptide binding to the human CAL PDZ domain; Q9HD26; purified CAL PDZ, TMR-peptide fluorescence polarization, 1 h; inhibition, % at 24.9 µM; actives 0.92% (n = 300,000);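 active means mean inhibition of at least 30% with at least half of replicates also reaching 30%; inconclusive means no clear call, values can overlap the other calls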
Each line names hits and unclear results; the compound was inactive in the other large screens.

CC(=O)Nc1cccc(NC(=O)c2ccc(C)c([N+](=O)[O-])c2)c1	SIRT5 block 17
C[C@H]1CN([C@@H](C)CO)C(=O)c2cc(NC(=O)Nc3cccc4ccccc34)ccc2O[C@@H]1CN(C)Cc1ccc(C(=O)Nc2ccccc2N)cc1	none (no result: CAL PDZ FP-1, CAL PDZ FP-2)
C/C=C/c1cnc2c(c1)C(=O)N([C@@H](C)CO)C[C@@H](C)[C@H](CN(C)C(=O)c1ccc3c(c1)OCO3)O2	none (no result: CAL PDZ FP-1, CAL PDZ FP-2)
Cc1noc(C)c1NC(=O)Nc1cccc2c1O[C@@H](CN(C)Cc1ccc(C(F)(F)F)cc1)[C@H](C)CN([C@@H](C)CO)C2=O	DENV2 CPE 23 (no result: ERAP1 HTS inh, CAL PDZ FP-1, S100A4 MyoIIA, CAL PDZ FP-2)
C[C@@H]1CCCCO[C@@H](CN(C)S(=O)(=O)c2ccc(F)cc2)[C@H](C)CN([C@@H](C)CO)C(=O)c2cc(NC(=O)Nc3ccc4c(c3)OCO4)ccc2O1	SIRT5 block 20.7 (no result: CAL PDZ FP-1, CAL PDZ FP-2)
Cc1ccc(NC(=O)CSCC(=O)N2CCN(C(=O)c3ccco3)CC2)cc1	none
C[C@@H]1CN([C@H](C)CO)C(=O)c2cc(-c3cccnc3)cnc2O[C@H]1CN(C)C(=O)NC1CCCC1	none (no result: CAL PDZ FP-1, CAL PDZ FP-2)
COc1ccc2c3c(n(C)c2c1)[C@H](CO)N(Cc1cccnc1)CC31CN(C(=O)NC(C)C)C1	none (no result: CAL PDZ FP-1, CAL PDZ FP-2)
C[C@@H]1CN([C@H](C)CO)C(=O)c2cccc(NC(=O)CCCCCC(=O)Nc3ccccc3N)c2O[C@@H]1CN(C)C(=O)Nc1ccc2c(c1)OCO2	none (no result: CAL PDZ FP-1, SIRT5 block, CAL PDZ FP-2)
COc1ccc([N+](=O)[O-])cc1NC(=O)/C=C/C(=O)O	DENV2 CPE 66
C[C@@H]1CN([C@@H](C)CO)C(=O)c2cccc(NC(=O)Nc3ccc(C(F)(F)F)cc3)c2O[C@@H]1CN(C)Cc1ccc(-c2ccccc2)cc1	none (no result: CAL PDZ FP-1, CAL PDZ FP-2)
C[C@]12C(=O)N(c3ccccc3)C(=O)N1[C@H]1c3ccccc3OC[C@@H]1[C@H]2c1ccccc1	none (no result: SIRT5 block)
COc1cc(/C=N/NC(=S)NCC2CCCO2)cc(OC)c1OC (centres undefined)	CAL PDZ FP-2 36 (no result: ERAP1 HTS inh)
CCC(N=c1cc(-c2ccc(OC)c(OC)c2)oc2ccc(C)cc12)C(=O)O (centres undefined)	DENV2 CPE 22
O=C(CSc1nnc(-c2ccc(Cl)cc2Cl)n1C1CCCCC1)N1CCCC1	CAL PDZ FP-2 53 (no result: ERAP1 HTS inh, DENV2 CPE, S100A4 MyoIIA, SIRT5 block)
O=C(NCc1ccc2c(c1)OCO2)C(=O)NCC1OCCCN1S(=O)(=O)c1ccccc1 (centres undefined)	DENV2 CPE 40.7 (no result: CAL PDZ FP-1, CAL PDZ FP-2)
COc1cc(/C=C2\SC(=Nc3ccc(Cl)c(C(=O)O)c3)NC2=O)c(Br)c(Br)c1O	SIRT5 block 26
CC(C)NC(=O)N(C)C[C@@H]1OCCCC[C@@H](C)Oc2ccc(NC(=O)Cc3ccccc3)cc2C(=O)N([C@@H](C)CO)C[C@@H]1C	none (no result: CAL PDZ FP-1, CAL PDZ FP-2)
CCOc1ccc(/C=N/NC(=O)c2ccoc2C)cc1OC	CAL PDZ FP-2 182
CCC(/C=C1\Sc2ccc(OC)cc2N1CC)=C\c1sc2ccc(OC)cc2[n+]1CCCS(=O)(=O)[O-]	S100A4 MyoIIA 98.9
Cc1noc(C)c1NC(=O)Nc1cccc2c1O[C@@H](CN(C)Cc1ccc(C(=O)O)cc1)[C@H](C)CN([C@@H](C)CO)C2=O	none (no result: CAL PDZ FP-1, CAL PDZ FP-2)
COc1ccc(C(C)=O)cc1CSc1nnc(Nc2ccc(C)cc2)s1	DENV2 CPE 47
O=C(NCCN1C(=O)C2C3C=CC(C3)C2C1=O)Nc1cccnc1 (centres undefined)	DENV2 CPE 29
Cc1noc(C)c1S(=O)(=O)N(C)C[C@H]1Oc2ccc(NS(=O)(=O)c3cccs3)cc2C(=O)N([C@@H](C)CO)C[C@H]1C	none (no result: CAL PDZ FP-1, CAL PDZ FP-2)
CC(=O)N1C[C@H]2CON(C)[C@H]2C[C@H]1c1cccc(-c2ccc(C#N)cc2)c1	DENV2 CPE 21 (no result: CAL PDZ FP-1, CAL PDZ FP-2)
CCN(CC)c1ccc2nc3ccc(N)cc3[n+](-c3ccccc3)c2c1	DENV2 CPE inconclusive, S100A4 MyoIIA active (no result: CAL PDZ FP-2)
CC[C@@]12C(=O)N(c3ccccc3)C(=O)N1[C@H](c1ccc(OC)cc1)[C@@H]1C(=O)N(C(C)(C)C)C(=O)[C@@H]12	none
COc1cccc(-c2ccc([C@H]3[C@H](CO)N4CCCCN(CC5CC5)C[C@@H]34)cc2)c1	DENV2 CPE 42, S100A4 MyoIIA 127 (no result: CAL PDZ FP-1, CAL PDZ FP-2)
CO[C@H]1CN(C)C(=O)c2ccc(NC(=O)c3ccccc3F)cc2OC[C@@H](C)N(CC2CCOCC2)C[C@H]1C	none (no result: CAL PDZ FP-1, CAL PDZ FP-2)
C[C@@H]1CN([C@H](C)CO)C(=O)c2cc(C#CCC3CCCC3)cnc2O[C@H]1CN(C)S(=O)(=O)c1cccs1	none (no result: ERAP1 HTS inh, CAL PDZ FP-1, CAL PDZ FP-2)
